What was measured:
[1] = Prodrug conversion in C57BL/6 mouse brain assessed as bezafibrate level at 9.14 umol/kg, ip measured after 1 hr in presence of FAAH inhibitor PF-3845 by LC-MS/MS analysis; format: ADME, organism-based; conditions: in vivo
Method in brief: (§1)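 Male C57BL/6 mice (n=3) received PF-3845 at 1 mg/kg i.p., then prodrug at […] i.p. 1 h later; comparators received prodrug alone. Vehicle was DMSO. Whole brain was taken 1 h after prodrug and homogenized in water with d₆-sobetirome internal standard. It was extracted with EtOAc/MeCN and parent acid was measured by LC-MS/MS; mean ± SEM, 2-tailed unpaired t test.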

[2] = Prodrug conversion in C57BL/6 mouse brain assessed as 4-chlorobenzoate formation at 9.14 umol/kg, ip measured up to 6 hrs by LC-MS/MS analysis; format: ADME, organism-based; conditions: in vivo, BLD = below limit of detection
Method in brief: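 Male C57BL/6 mice (n=3) received prodrug at […] i.p. in DMSO. Brain was collected at 0.5, 2 and 6 h. The 4-chlorobenzoate cleavage product was sought by LC-MS/MS against a vehicle-brain standard curve with d₆-sobetirome internal standard; the limit was LoQ.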

[3] = AUC (0.5 to 6 hrs) in C57BL/6 mouse brain assessed as bezafibrate level at 9.14 umol/kg, ip by LC-MS/MS analysis; format: ADME, organism-based; set-up: time 0.5-6 hr, dose 9.14 umol/kg, route intraperitoneal; conditions: in vivo
Method in brief: (§2)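 Male wild-type C57BL/6 mice (8−10 weeks, n=3 per time point) received parent drug or equimolar prodrug at […] i.p. in DMSO. Brain and serum were collected at 0.5, 2 and 6 h. Parent acid was quantified by LC-MS/MS against vehicle-tissue standard curves with d₆-sobetirome internal standard. AUC0.5–6 h was computed from the time course; mean ± SEM.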

[4] = target: T1, Fatty-acid amide hydrolase 2 (Homo sapiens, UniProt Q6GMR7); assay: Substrate activity at FAAH2 in human brain S9 fraction assessed as bezafibrate level at 100 uM measured after 15 mins by LC-MS/MS analysis; format: ADME, subcellular; conditions: s9, 0.25 h
T1 sequence (Q6GMR7 whole entry): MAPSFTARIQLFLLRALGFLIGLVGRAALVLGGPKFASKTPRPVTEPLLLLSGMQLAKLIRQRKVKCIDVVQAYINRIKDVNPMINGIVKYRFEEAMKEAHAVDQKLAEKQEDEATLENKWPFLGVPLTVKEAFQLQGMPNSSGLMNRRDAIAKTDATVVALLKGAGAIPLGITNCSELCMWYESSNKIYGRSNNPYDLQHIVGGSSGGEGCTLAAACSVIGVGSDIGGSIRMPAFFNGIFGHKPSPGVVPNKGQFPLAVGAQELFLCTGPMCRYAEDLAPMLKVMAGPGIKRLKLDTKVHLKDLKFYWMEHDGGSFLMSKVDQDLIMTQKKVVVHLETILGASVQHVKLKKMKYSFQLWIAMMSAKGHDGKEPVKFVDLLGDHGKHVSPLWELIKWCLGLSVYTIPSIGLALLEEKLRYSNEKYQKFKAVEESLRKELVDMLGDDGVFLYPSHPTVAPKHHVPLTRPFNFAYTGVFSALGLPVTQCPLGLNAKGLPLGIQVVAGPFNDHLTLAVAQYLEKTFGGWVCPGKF
Method in brief: (§3)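 Human brain S9 at 1 mg/mL, with or without […] PF-3845, was prewarmed 5 min at 37 °C. It was incubated 15 min at 37 °C with 100 µM prodrug (final), then quenched with MeCN/DMF containing d₆-sobetirome. Parent acid was measured by LC-MS/MS. FAAH-dependent level = untreated sample (n=3) minus mean PF-3845 samples (n>2).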

[5] = AUC (0.5 to 6 hrs) in C57BL/6 mouse serum assessed as bezafibrate level at 9.14 umol/kg, ip by LC-MS/MS analysis; format: ADME, organism-based; set-up: dose 9.14 umol/kg, time upper 6 hr, time lower 0.5 hr, route intraperitoneal; conditions: in vivo; method in brief: as §2
[6] = Renal toxicity in C57BL/6 mouse assessed effect on Fasn gene expression in kidney at 9.14 umol/kg, ip administered once daily for 7 days by Trizol reagent based RT-qPCR analysis; format: organism-based; conditions: in vivo, 168 h
Method in brief: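 Male C57BL/6 mice (n=5) were dosed once daily for 7 days i.p. with parent drug at […], equimolar prodrug, or vehicle. The vehicle was 1:1:8 Kolliphor:NMP:water. Target gene expression was compared between groups per tissue by 2-tailed unpaired t test.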

[7] = Brain to serum concentration ratio, Kp of the compound in C57BL/6 mouse assessed as bezafibrate level at 9.14 umol/kg, ip by LC-MS/MS analysis; format: ADME, organism-based
Method in brief: (§4)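 Brain-to-serum ratio Kp was calculated from brain and serum parent-drug AUC0.5–6 h (ng/g*h). These AUCs came from male C57BL/6 mice (n=3 per time point) given parent drug or equimolar prodrug at […] i.p. in DMSO, sampled at 0.5, 2 and 6 h. Parent acid was quantified by LC-MS/MS with d₆-sobetirome internal standard.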

[8] = Prodrug conversion in C57BL/6 mouse brain assessed as 2-(3-chloro-4-((3-((7-propyl-3-(trifluoromethyl)-benzo[d]isoxazol-6-yl)oxy)propyl)thio)phenyl)acetic acid level at 9.14 umol/kg, ip measured after 1 hr in presence of FAAH inhibitor PF-3845 by LC-MS/MS analysis; format: ADME, organism-based; conditions: in vivo; method in brief: as §1
[9] = AUC (0.5 to 6 hrs) in C57BL/6 mouse brain assessed as 2-(3-chloro-4-((3-((7-propyl-3-(trifluoromethyl)-benzo[d]isoxazol-6-yl)oxy)propyl)thio)phenyl)acetic acid level at 9.14 umol/kg, ip by LC-MS/MS analysis; format: ADME, organism-based; set-up: time upper 6 hr, dose 9.14 umol/kg, time lower 0.5 hr, route intraperitoneal; conditions: in vivo; method in brief: as §2
[10] = target: T2, Fatty-acid amide hydrolase 1 (Homo sapiens, UniProt O00519); assay: Substrate activity at FAAH1 in human brain S9 fraction assessed as 2-(3-chloro-4-((3-((7-propyl-3-(trifluoromethyl)-benzo[d]isoxazol-6-yl)oxy)propyl)thio)phenyl)acetic acid level at 100 uM measured after 15 mins by LC-MS/MS analysis; format: ADME, subcellular; conditions: s9, 0.25 h; method in brief: as §3
T2 sequence (O00519 whole entry): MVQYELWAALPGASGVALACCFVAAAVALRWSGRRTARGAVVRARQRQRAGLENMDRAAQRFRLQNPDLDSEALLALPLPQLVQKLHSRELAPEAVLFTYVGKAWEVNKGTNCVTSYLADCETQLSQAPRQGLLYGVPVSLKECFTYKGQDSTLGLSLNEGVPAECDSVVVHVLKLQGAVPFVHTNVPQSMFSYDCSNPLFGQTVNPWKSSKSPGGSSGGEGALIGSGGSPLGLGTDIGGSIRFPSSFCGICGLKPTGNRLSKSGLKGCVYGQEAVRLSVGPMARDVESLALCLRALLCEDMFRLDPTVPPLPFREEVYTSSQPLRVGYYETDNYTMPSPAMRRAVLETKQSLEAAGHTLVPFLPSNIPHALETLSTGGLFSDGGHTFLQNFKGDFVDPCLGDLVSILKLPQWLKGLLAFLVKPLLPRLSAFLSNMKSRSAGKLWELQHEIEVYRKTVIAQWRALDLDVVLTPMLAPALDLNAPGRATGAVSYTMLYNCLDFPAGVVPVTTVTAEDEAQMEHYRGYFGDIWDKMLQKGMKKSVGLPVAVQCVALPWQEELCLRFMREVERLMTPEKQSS

[11] = Brain to serum concentration ratio, Kp of the compound in C57BL/6 mouse assessed as 2-(3-chloro-4-((3-((7-propyl-3-(trifluoromethyl)-benzo[d]isoxazol-6-yl)oxy)propyl)thio)phenyl)acetic acid level at 9.14 umol/kg, ip by LC-MS/MS analysis; format: ADME, organism-based; method in brief: as §4
[12] = AUC (0.5 to 6 hrs) in C57BL/6 mouse serum assessed as 2-(3-chloro-4-((3-((7-propyl-3-(trifluoromethyl)-benzo[d]isoxazol-6-yl)oxy)propyl)thio)phenyl)acetic acid level at 9.14 umol/kg, ip by LC-MS/MS analysis; format: ADME, organism-based; set-up: dose 9.14 umol/kg, time 0.5-6 hr, route intraperitoneal; conditions: in vivo; method in brief: as §2

| Drug metabolism [1] | Drug metabolism [2] | AUC [3] | Drug metabolism [4] | AUC [5] | Kp [7] | Drug metabolism [8] | AUC [9] | Drug metabolism [10] | Kp [11] | AUC [12] | Structure (SMILES) | Drug metabolism [6] |
| --- | --- | --- | --- | --- | --- | --- | --- | --- | --- | --- | --- | --- |
| Metabolite_Notdetected | Bld | 26.3 ng·h/g | Metabolite_Detected | 470.6 ng·h/g | 0.06 | – | – | – | – | – | CNC(=O)C(C)(C)Oc1ccc(CCNC(=O)c2ccc(Cl)cc2)cc1 | Metabolite_Detected |
| – | – | – | – | – | – | Metabolite_Notdetected | 12.64 ng·h/g | Metabolite_Notdetected | 0.05 | 276.5 ng·h/g | CCCc1c(OCCCSc2ccc(CC(=O)NC)cc2Cl)ccc2c(C(F)(F)F)noc12 | – |

Source: ChEMBL document CHEMBL4622977, “A CNS-Targeting Prodrug Strategy for Nuclear Receptor Modulators” (J Med Chem, 2020)
